The values that follow come from ChEMBL document CHEMBL4138116, “New bicyclic brominated furanones as potent autoinducer-2 quorum-sensing inhibitors against bacterial biofilm formation” (Eur J Med Chem, 2017).

Activity calls are given as the source filed them. No cut-off for these calls is given here.

Data set [1] has as its system Fusobacterium nucleatum. The experiment in a line: Inhibition of Fusobacterium nucleatum ATCC 25586 AI-2 assessed as decrease in biofilm formation at 0.02 to 0.2 uM.
The nature of data set [2]: Cytotoxicity against human gingival fibroblasts assessed as effect on cell viability at 2 uM incubated for 24 hrs by CCK8 assay. The gist of the method:
(§1)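 Cells in 96-well plates were exposed to compound for 24 h, with viability read by CCK-8 against a non-treated control. THP-1 (RPMI 1640, 10% FBS) was seeded at 1 × 10^5 cells/well and treated directly. HGFs (DMEM, 10% FBS) at 2 × 10^4 and HOK-16B (keratinocyte basal medium) at 5 × 10^4 cells/well were treated after reaching 85% confluence. Runs were done three times in triplicate.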
In general terms: Tetrazolium dyes change colour on reduction, which living cells bring about.

Data set [3] is described as follows: Effect on host cell immune response in human gingival fibroblasts assessed as upregulation of IL-8 mRNA expression at 2 uM after 24 hrs by RT-PCR method. In kind it is ADME. The gist of the method:
(§2)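 THP-1 cells (1 × 10^6 cells/well) or HGFs (2 × 10^5 cells/well) in 6-well plates were incubated 24 h at 37 °C with or without compound, with LPS as comparator. Total RNA (1 µg) was reverse-transcribed, and IL-6 and IL-8 mRNA were quantified by SYBR Green real-time PCR (40 cycles of 95 °C for 15 s and 60 °C for 1 min). Runs were done three times in triplicate.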

In data set [4] the test system is Fusobacterium nucleatum. Put plainly: Inhibition of Fusobacterium nucleatum AI-2-mediated biofilm formation of Porphyromonas gingivalis ATCC 33277 assessed as biofilm biomass at 2 uM incubated for 48 hrs under anaerobic condition by confocal laser scanning microscopic method (reference value: 3.73 um'3/um'2).
Data set [5] concerns Vibrio harveyi. Put plainly: Effect on Vibrio harveyi BB170 planktonic growth at 2 incubated for 9 hrs under aerobic condition by spectrophotometric method. Further details: concentration or dose not given beside the values. Conditions: in vitro.
The test system of data set [6] is Porphyromonas gingivalis. The experiment in a line: Inhibition of Porphyromonas gingivalis ATCC 33277 planktonic growth at […] incubated for 48 hrs under anaerobic condition by spectrophotometric method. In kind it is organism-based. The method in brief: (§3)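 F. nucleatum, P. gingivalis or T. forsythia were grown planktonically for 48 h at 37 °C under anaerobic conditions with compound at 2 mM. Growth was monitored by absorbance at 600 nm.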

Data set [7] can be described thus: Cytotoxicity against human HOK16B assessed as effect on cell viability at 2 uM incubated for 24 hrs by CCK8 assay. The method in brief: as §1
The subject of data set [8] is Fusobacterium nucleatum. Put plainly: Inhibition of Fusobacterium nucleatum AI-2-mediated biofilm formation of Fusobacterium nucleatum ATCC 25586 assessed as biofilm formation at 2 uM incubated for 48 hrs under anaerobic condition by crystal violet staining-based assay (reference value: 100%). Also noted: scale not given: the % may be the effect or the level left. The method in brief: (§4)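 Crystal-violet biofilm assay on glass slips in 24-well plates with 10% (v/v) F. nucleatum AI-2 and compound at 0.002–2 mM. Inocula were F. nucleatum 2 × 10^7, P. gingivalis 2 × 10^8 and T. forsythia 2 × 10^8 bacteria/mL, held 48 h anaerobically (10% H2, 10% CO2, 80% N2). Slips were washed three times with PBS, stained with 1% crystal violet for 10 min, destained with acetone–alcohol (20:80) and read at A595.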

For data set [9], the system named is THP-1. Put plainly: Effect on host cell immune response in human THP1 cells assessed as upregulation of IL-6 mRNA expression at 2 uM after 24 hrs by RT-PCR method. Type of data set: ADME, cell-based. Particulars: thp-1, 24 h. The gist of the method: as §2
For data set [10], the system named is Fusobacterium nucleatum. The experiment in a line: Inhibition of Fusobacterium nucleatum AI-2-mediated biofilm formation of Tannerella forsythia ATCC 43037 assessed as biofilm biomass at 2 uM incubated for 48 hrs under anaerobic condition by confocal laser scanning microscopic method (reference value: 4.05 um'3/um'2).
Data set [11] deals with THP-1. The experiment in a line: Cytotoxicity against human THP1 cells assessed as effect on cell viability at 2 uM incubated for 24 hrs by CCK8 assay. Type of data set: cell-based. Conditions: thp-1, 24 h. The method in brief:
as §1

Data set [12] relates to Tannerella forsythia. Put plainly: Inhibition of Tannerella forsythia ATCC 43037 planktonic growth at […] incubated for 48 hrs under anaerobic condition by spectrophotometric method. Type of data set: organism-based. The gist of the method:
as §3

Data set [13] deals with Fusobacterium nucleatum. Put plainly: Inhibition of Fusobacterium nucleatum ATCC 25586 planktonic growth at […] incubated for 48 hrs under anaerobic condition by spectrophotometric method. In kind it is organism-based. The gist of the method:
as §3

The test system of data set [14] is Fusobacterium nucleatum. The experiment in a line: Inhibition of Fusobacterium nucleatum AI-2-mediated biofilm formation of Tannerella forsythia ATCC 43037 assessed as biofilm formation at 2 uM incubated for 48 hrs under anaerobic condition by crystal violet staining-based assay (reference value: 100%). Further details: scale not given: the % may be the effect or the level left. The gist of the method: as §4

The nature of data set [15]: Effect on host cell immune response in human gingival fibroblasts assessed as upregulation of IL-6 mRNA expression at 2 uM after 24 hrs by RT-PCR method. In kind it is ADME. The method in brief:
as §2

The test system of data set [16] is Fusobacterium nucleatum. The experiment in a line: Inhibition of Fusobacterium nucleatum AI-2-mediated biofilm formation of Fusobacterium nucleatum ATCC 25586 assessed as biofilm biomass at 2 uM incubated for 48 hrs under anaerobic condition by confocal laser scanning microscopic method (reference value: 2.99 um'3/um'2).
The test system of data set [17] is THP-1. The experiment in a line: Effect on host cell immune response in human THP1 cells assessed as upregulation of IL-8 mRNA expression at 2 uM after 24 hrs by RT-PCR method. Type of data set: ADME, cell-based. Particulars: thp-1, 24 h. The gist of the method:
as §2

The test system of data set [18] is Fusobacterium nucleatum. Put plainly: Inhibition of Fusobacterium nucleatum AI-2-mediated biofilm formation of Fusobacterium nucleatum ATCC 25586 assessed as biofilm average depth at 2 uM incubated for 48 hrs under anaerobic condition by confocal laser scanning microscopic method (reference value: 5.37 um).
For data set [19], the system named is Fusobacterium nucleatum. Put plainly: Inhibition of Fusobacterium nucleatum AI-2-mediated biofilm formation of Tannerella forsythia ATCC 43037 assessed as biofilm average depth at 2 uM incubated for 48 hrs under anaerobic condition by confocal laser scanning microscopic method (reference value: 5.29 um).
Data set [20] relates to Fusobacterium nucleatum. The experiment in a line: Inhibition of Fusobacterium nucleatum AI-2-mediated biofilm formation of Porphyromonas gingivalis ATCC 33277 assessed as biofilm formation at 2 uM incubated for 48 hrs under anaerobic condition by crystal violet staining-based assay (reference value: 100%). Also noted: scale not given: the % may be the effect or the level left. The gist of the method: as §4

The test system of data set [21] is Fusobacterium nucleatum. The experiment in a line: Inhibition of Fusobacterium nucleatum AI-2-mediated biofilm formation of Porphyromonas gingivalis ATCC 33277 assessed as biofilm average depth at 2 uM incubated for 48 hrs under anaerobic condition by confocal laser scanning microscopic method (reference value: 4.87 um).
For data set [22], the system named is Fusobacterium nucleatum. Put plainly: Inhibition of Fusobacterium nucleatum ATCC 25586 AI-2 assessed as decrease in biofilm formation at 0.2 to 2 uM.

For the compound `CCCOc1cccc2c1C(=O)OC2=C(Br)Br`, the inhibition result in data set [1] was “inactive”.
For the compound `O=C1OC(=C(Br)Br)C2=C1CCC2`, the inhibition entry in data set [1] was “inactive”.
Regarding `Cc1ccc2c(c1)C(=C(Br)Br)OC2=O`, the Activity entry in data set [2] is “Non-Toxic”; in data set [3] it was “Non-Toxic”; in data set [4], 0.29 um3/um2; in data set [5], “Non-Toxic”; in data set [7], “Non-Toxic”; in data set [8] it was 32.1%. Also, the Activity result is “Non-Toxic” in data set [9]; 0.59 um3/um2 in data set [10]; “Non-Toxic” in data set [11]; 33.5% in [14]; “Non-Toxic” in data set [15]; 0.38 um3/um2 in data set [16]. Further, the Activity entry in [17] was “Non-Toxic”; in [18] it was 1.87 µm; in data set [19] it was 1.94 µm; in data set [20], 34.7%; in [21], 2.05 µm. Moreover, the “growth inhibition (GI)” value in [6], in [12] and in data set [13] was “Non-Toxic” in each case. In addition, the inhibition result in [1] was “Active”.
Turning to `O=C1OC(=C(Br)Br)C2CCCCC12` (stereo unspecified), in [1], the inhibition result is “inactive”.
Regarding `CCOc1cccc2c1C(=O)OC2=C(Br)Br`, the inhibition entry in data set [1] is “inactive”.
Take `Cc1cccc2c1C(=O)OC2=C(Br)Br`: the Activity result was “Non-Toxic” in data set [2]; “Non-Toxic” in [3]; 0.27 um3/um2 in data set [4]; “Non-Toxic” in data set [5]; “Non-Toxic” in [7]; 33.2% in [8]. Also, the Activity result in data set [9] is “Non-Toxic”; in [10], 0.88 um3/um2; in [11], “Non-Toxic”; in data set [14] it was 53.5%; in data set [15] it was “Non-Toxic”; in data set [16], 0.32 um3/um2. Moreover, the Activity entry in data set [17] was “Non-Toxic”; in [18], 1.72 µm; in data set [19] it was 2.41 µm; in data set [20] it was 29.3%; in data set [21] it was 1.97 µm. Moreover, the “growth inhibition (GI)” value in data set [6], in data set [12] and in data set [13] was “Non-Toxic” throughout. For the same compound, the inhibition result in data set [1] was “Active”.
Consider `CCOc1ccc2c(c1)C(=C(Br)Br)OC2=O`, for which, in [1], the inhibition entry was “inactive”.
Take `O=C1C=C(Br)/C(=C/Br)O1`: the Activity entry in data set [3] is “Toxic”; in data set [4], 0.3 um3/um2; in data set [5], “Toxic”; in [8], 55.6%; in [9] it was “Toxic”; in [10] it was 0.77 um3/um2. Also, the Activity in [14] was 47.4%; in data set [16], 0.42 um3/um2; in data set [17] it was “Toxic”; in data set [18], 2.02 µm; in [19], 2.18 µm; in data set [20] it was 39.2%. Moreover, in [21], the Activity was 2.05 µm. The inhibition result in data set [1] was “Active”.
Turning to `CCCCOc1ccc2c(c1)C(=C(Br)Br)OC2=O`, the inhibition result in data set [1] was “inactive”.
Regarding `CCCCCOc1ccc2c(c1)C(=C(Br)Br)OC2=O`, the inhibition result in data set [1] is “inactive”.
In the case of `O=C1OC(=C(Br)Br)C2CCCC12` (stereo unspecified), the Activity entry in data set [2] is “Non-Toxic”; in data set [3], “Non-Toxic”; in data set [4], 0.31 um3/um2; in [5], “Non-Toxic”; in data set [7] it was “Non-Toxic”; in data set [8], 38.8%. Also, the Activity result was “Non-Toxic” in data set [9]; 0.93 um3/um2 in data set [10]; “Non-Toxic” in data set [11]; 57.8% in data set [14]; “Non-Toxic” in data set [15]; 0.39 um3/um2 in data set [16]. Also, the Activity entry was “Non-Toxic” in data set [17]; 1.82 µm in data set [18]; 2.27 µm in [19]; 48.4% in data set [20]; 2.05 µm in data set [21]. Further, the “growth inhibition (GI)” value in [6], in [12] and in [13] was “Non-Toxic” each time. Further, the inhibition entry in data set [1] and in data set [22] was “Active” in each case.
Consider `O=C1OC(=C(Br)Br)C2=C1CCCC2`, for which the inhibition entry in data set [1] is “inactive”.
As to `CCCOc1ccc2c(c1)C(=C(Br)Br)OC2=O`, in data set [1], the inhibition entry is “inactive”.
As to `O=C1OC(=C(Br)Br)c2ccccc21`, the inhibition result in [1] is “inactive”. Also, in data set [22], the inhibition entry was “Active”.
In the case of `CCCCOc1cccc2c1C(=O)OC2=C(Br)Br`, the inhibition result in [1] was “inactive”.
As to `CCCCCOc1cccc2c1C(=O)OC2=C(Br)Br`, the inhibition entry in data set [1] was “inactive”.
